Assay results taken from PMC3662250 (Synlett : accounts and rapid communications in synthetic …, 2010).

Target: human ΔF508-CFTR (Homo sapiens, UniProt P13569, DEL508-508)
Experiment: ΔF508-CFTR corrector activity assay
Format: cell-based
Conditions: comparison with bithiazole 27 of earlier studies
How it was run: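 FRT cells expressing ΔF508-CFTR, with FRT-null cells as counter-screen. Cells were PBS-washed, then incubated 20 min with forskolin (20 µM) plus genistein (50 µM). Fluorescence (ex 500, em 535 nm) was read 2 s baseline, then 12 s after adding PBS with 137 mM Cl− replaced by I−. Initial slope was extrapolated from an exponential fit of the final 11.5 s. Controls were DMSO vehicle, a bithiazole corrector and CFTRinh-172 inhibition.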

Cc1cccc(Nc2ncnc3onc(-c4ccc(F)cc4)c23)c1C [Compound 7]
Vmax compared with s-cis locked bithiazole 27: greater Vmax value
